RanGTP-Impb inh = disruptors of Ran-importin-beta complex formation – biochemical, FRET, CFP-Ran, YFP-importin-beta, homogeneous, primary screen | cell-free CFP-Ran/YFP-importin-beta FRET ratio | inhibition, % (concentration not given with the values) | 300,000 tested, 1.1% active | AID 2216;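 active means more than half of the replicate wells show a fall in the fluorescence ratio signal beyond about 16%, limit read from the data, passing the limit was not always enough; inconclusive means exactly half of the replicate wells pass the set limit; inactive means fewer than half of replicates pass the limit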
MEX-5 binding = C. elegans MEX-5 TCR-2 RNA binding activity | MEX-5/FITC-TCR2 RNA binding, fluorescence polarization; stronger effect = lower value | activity score (negative = inhibition of binding), % at 10 µM | 300,000 tested, 0.38% active;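 active means inhibition past about -25% in most replicates, and total fluorescence under double the plate's negative control median, limit read from the data; inconclusive means replicates evenly split on the limit, or fluorescence at least double controls; inactive means too little inhibition in most replicates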
EBV gp42 block = EBV gp42 inhibition; Fluorescence polarization binding assay, mP read-out; AID 1085; 220,000 tested, 0.42% active; inhibition, % (tested at 21.74 µM); Q1HVG2; in the data active means inhibition above about 50%
Runt-SMMHC FRET = Runt domain-CBFb-SMMHC interaction inhibition; Cerulean-Runt/Venus-CBFb-SMMHC FRET ratio 530/480, 1 h; inhibition, % at 20 µM; 220,000 tested, 0.74% active; AID 1434;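 active means mean inhibition across duplicate retests at 20 µM reaching about 50%, limit read from the data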;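 further: inhibitors lower the FRET ratio by blocking Runt binding to CBFb-SMMHC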
Target sequence (Q01196 whole entry, looked up, the tested form may be a part): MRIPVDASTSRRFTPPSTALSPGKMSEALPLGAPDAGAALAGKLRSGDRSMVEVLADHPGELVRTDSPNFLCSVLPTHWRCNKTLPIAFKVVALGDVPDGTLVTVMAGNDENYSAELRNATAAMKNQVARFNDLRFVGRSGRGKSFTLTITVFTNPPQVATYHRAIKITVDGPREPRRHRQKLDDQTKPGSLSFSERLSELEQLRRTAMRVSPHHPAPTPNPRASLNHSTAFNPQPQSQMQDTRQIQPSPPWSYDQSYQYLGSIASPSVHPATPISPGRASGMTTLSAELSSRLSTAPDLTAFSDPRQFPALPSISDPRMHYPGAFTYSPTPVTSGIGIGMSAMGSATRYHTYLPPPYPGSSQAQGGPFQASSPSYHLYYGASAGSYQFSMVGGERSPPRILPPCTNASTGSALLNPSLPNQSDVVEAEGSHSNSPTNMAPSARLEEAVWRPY
Target sequence (Q13951 whole entry, looked up, the tested form may be a part): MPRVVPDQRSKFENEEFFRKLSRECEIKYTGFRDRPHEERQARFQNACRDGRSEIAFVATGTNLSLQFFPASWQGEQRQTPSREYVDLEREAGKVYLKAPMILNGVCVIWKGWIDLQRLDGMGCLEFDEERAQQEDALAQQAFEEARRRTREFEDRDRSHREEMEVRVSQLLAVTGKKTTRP
Runt-CBFb FRET = inhibitors of human RUNX1 Runt domain binding to CBFb; Q01196+Q13951; 220,000 tested, 0.46% active; Cerulean-Runt/Venus-CBFb FRET ratio 530/480, 1 h; AID 1496; inhibition, % at 20 µM;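 active means inhibition over about 50% at 20 µM in the single-dose screen, limit read from the data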
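Assay system: Cerulean-Runt domain fusion protein, energy donor; Signal: fluorescence energy transfer, 422 nm excitation, 530/480 nm emission; Timing: 1 h compound exposure, room temperature; Control set: unlabeled CBFb; Medium: Tris buffer pH 7.5 with salts and BSA; Compound: single test concentration of 20 µM, 1% DMSO final; Probe or stimulus: Venus-CBFb 100 nM.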
LANA-H2B inh = blocks KSHV LANA binding to histone H2A/H2B. Q9QR71. cell-free LANA-H2A/H2B peptide, fluorescence polarization. 320,000 tested, 0.6% active. inhibition, % (concentration not given with the values); in the data active means inhibition mostly above about 10%, no sharp cut-off; inactive means mostly below about 6.7%
Large screens that a line does not name were inactive. Shown are actives, neighbours in structure and some others; about 2.4% of the full set was active somewhere.

CCCc1cc2c(cc1NC(=O)c1ccco1)OCO2	none
CCn1nc(NC(=O)c2ccncc2)c2cc3ccccc3nc21	none
COc1cc(/C=C/C(=O)c2c(O)ccc3c(C)cc(=O)oc23)ccc1O	none
Cc1ccc(N=Cc2sc(O)c3ccccc23)c(C)c1	MEX-5 binding -31
COCCCNC(=O)c1c(N)n(-c2ccccc2)c2nc3ccccc3nc12	RanGTP-Impb inh 87, Runt-SMMHC FRET 81, Runt-CBFb FRET 54
Cc1cc2nnc(SCC(=O)N(C)C3CCS(=O)(=O)C3)n2c2ccccc12 (stereo not drawn)	none
CN(C)/C=N/c1nc2nccc(-c3ccc(F)cc3)n2n1	none
c1ccc(Cn2cc(CSc3ccccc3)nn2)cc1	none
Cc1ccc(OCC(=O)NCCNC(=O)c2ccccn2)cc1	none (no result: EBV gp42 block, Runt-SMMHC FRET, Runt-CBFb FRET)
COc1ccc(C(=O)c2sc3nc(-c4ccc(OC)cc4)ccc3c2N)cc1	RanGTP-Impb inh 23
O=C(Nc1cnn(Cc2ccccc2)c1)c1cc2nc(-c3ccco3)cc(C(F)(F)F)n2n1	RanGTP-Impb inh 17
CC1=CC(=C(C#N)c2nc3ccccc3s2)C=C(C)N1c1ccc(F)cc1	EBV gp42 block 180
C#CCSc1nc(N)c2c(n1)OC(N)=C(C#N)C2c1cccnc1 (stereo not drawn)	RanGTP-Impb inh 60
CC(C)CC1C(C#N)=C(N)SC(N)=C1C#N	RanGTP-Impb inh 41
Cc1ccc(C(=O)Nc2ncc(C)s2)o1	none
N#Cc1c(NC(=S)NC(=O)C2CCCC2)sc2c1CCCCC2	none
N#Cc1c(-c2ccccc2Cl)c2c([nH]c1=O)-c1ccccc1OC2	RanGTP-Impb inh 131, MEX-5 binding inconclusive, Runt-SMMHC FRET 82, Runt-CBFb FRET 95
COc1ccc(C=NNC(=O)c2cc(C)oc2C)cc1O	none (no result: RanGTP-Impb inh, MEX-5 binding, EBV gp42 block, Runt-SMMHC FRET, Runt-CBFb FRET)
CCOC(=O)C1(CCOC)CCN(Cc2nc(-c3cccs3)oc2C)CC1	none
O=C(NC1CCCC1)c1cc(-c2cccc(Cl)c2)on1	none (no result: EBV gp42 block, Runt-SMMHC FRET, Runt-CBFb FRET)
Cc1ccc2nc3c(cc2c1)c(NC(=O)C(C)(C)C)nn3CC(C)C	RanGTP-Impb inh 44 (no result: EBV gp42 block, Runt-SMMHC FRET, Runt-CBFb FRET)
COc1ccccc1C1c2[nH]c3ccccc3c2C[C@H]2C(=O)N(C3CCN(Cc4ccccc4)CC3)CC(=O)N12 (stereo partly drawn)	none (no result: EBV gp42 block, Runt-SMMHC FRET, Runt-CBFb FRET)
CC(=O)Nc1ccc(NC(=O)CSc2nc3[nH]ncc3c(=O)n2-c2ccccc2)cc1	none (no result: EBV gp42 block, Runt-SMMHC FRET, Runt-CBFb FRET)
CCN(C(=O)COC(=O)C1CCN(S(=O)(=O)c2ccc3c(c2)OCCO3)CC1)C1CCS(=O)(=O)C1 (stereo not drawn)	none (no result: EBV gp42 block, Runt-SMMHC FRET, Runt-CBFb FRET)
Cc1c2cn[nH]c(=O)c2c(C)n1-c1ccccc1	none (no result: EBV gp42 block, Runt-SMMHC FRET, Runt-CBFb FRET)
COc1cc2cc(C(=O)Nc3ccccc3)c(N)nc2cc1OC	RanGTP-Impb inh 29
N/C(=N\OC(=O)CSc1ccccc1)c1ccncc1	none (no result: EBV gp42 block, Runt-SMMHC FRET, Runt-CBFb FRET)
CC(=O)n1c(C=Nc2ccc(Cl)cc2)c(O)c2ccccc21	MEX-5 binding inconclusive, EBV gp42 block 125
CC1CN(C(=O)CCC(=O)NCc2ccccc2Cl)c2ccccc2S1 (stereo not drawn)	none (no result: EBV gp42 block, Runt-SMMHC FRET, Runt-CBFb FRET)
COCCCNC(=O)c1c(N)n(/N=C/c2cccs2)c2nc3ccccc3nc12	Runt-SMMHC FRET 58, Runt-CBFb FRET 88
O=C(/C(=C(\[O-])c1ccccc1)[n+]1ccc2ccccc2c1)c1ccc(Cl)cc1	EBV gp42 block 67
CCOc1ccc(-c2cc(CCCC(=O)Nc3cccc(OC)c3)no2)cc1	RanGTP-Impb inh 27
Cc1ccc2nc(N3CCC(C(=O)O)CC3)nc(-c3ccccc3)c2c1	none
CCN(CC)C(=O)/C(=C\c1ccc(Br)cc1)NC(=O)c1ccccc1OC	EBV gp42 block 61
COc1ccc(C(=O)/C=C/Nc2ccc(S(=O)(=O)Nc3nc(C)cc(C)n3)cc2)cc1OC	Runt-SMMHC FRET 67
Cc1ccc2nc3c(cc2c1)c(NC(=O)c1ccco1)nn3CC(C)C	RanGTP-Impb inh 78, Runt-SMMHC FRET 81
O=C(N/N=C/c1ccc(F)cc1)c1cc(-c2ccco2)nc2ccccc12	EBV gp42 block 83
O=C1CSC(=S)N1N1C(=O)c2cccc([N+](=O)[O-])c2C1=O	MEX-5 binding -28
Cc1nn(CC(=O)Nc2ccc(N3CCOCC3)cc2)c(C)c1Cl	none (no result: EBV gp42 block, Runt-SMMHC FRET, Runt-CBFb FRET)
COCOc1cc(O)c(C(=O)/C=C/c2ccccc2)c(OCOC)c1	none (no result: EBV gp42 block, Runt-SMMHC FRET, Runt-CBFb FRET)
O=C(CCC(=O)N(CC(=O)NC1CCCC1)Cc1cccs1)Nc1nccs1	none
C=CCn1c(SCCC)nc(O)cc1=O	LANA-H2B inh 16
N#CC1=C(N)Oc2cc(N)ccc2C1c1ccc(F)cc1F (stereo not drawn)	RanGTP-Impb inh 125 (no result: EBV gp42 block, Runt-SMMHC FRET, Runt-CBFb FRET)
CN(C)CCCC(C)(O)C(C)(C)c1ccccc1 (stereo not drawn)	Runt-CBFb FRET 73
C=CCNC(=O)c1c(N)n(-c2cccc(S(N)(=O)=O)c2)c2nc3ccccc3nc12	Runt-CBFb FRET 80 (no result: RanGTP-Impb inh)
COc1ccc(-c2c(C#N)c(N)nc3c2CCCC3)cc1OC	none (no result: EBV gp42 block, Runt-SMMHC FRET, Runt-CBFb FRET)
COc1cc(C(C)=O)ccc1OCC(O)Cn1nc(C)c(Br)c1C (stereo not drawn)	none (no result: EBV gp42 block, Runt-SMMHC FRET, Runt-CBFb FRET)
OC(c1ccc(Cl)cc1)c1nccc2ccccc12 (stereo not drawn)	none (no result: EBV gp42 block, Runt-SMMHC FRET, Runt-CBFb FRET)
CC(C)Cn1nc(NC(=O)c2ccco2)c2cc3ccccc3nc21	RanGTP-Impb inh 51
CCc1nnc(NC(=O)CSc2nc3ccccc3s2)s1	none
O=C(O)c1ccc(Nc2c3ccccc3nc3ccccc23)cc1	RanGTP-Impb inh 20 (no result: EBV gp42 block, Runt-SMMHC FRET, Runt-CBFb FRET)
COc1ccc(C(=O)CCNc2ccc3c(c2)OCCO3)cc1	none
COCCCNC(=O)c1c(N)n(-c2ccc(S(N)(=O)=O)cc2)c2nc3ccccc3nc12	RanGTP-Impb inh 61, Runt-SMMHC FRET 82, Runt-CBFb FRET 57
O=C(OCC(=O)N1CCN(C(=O)c2ccco2)CC1)c1cc(-c2ccc(Cl)c(Cl)c2Cl)nc2ccccc12	none
COc1ccc2cc(C(N)=O)c(=Nc3ccc(C)cc3)oc2c1	none
COc1cc2cnc(Cl)nc2cc1OC	none
CCn1nc(NC(=O)c2ccco2)c2cc3ccccc3nc21	RanGTP-Impb inh 30
COc1ccc(C2C(C#N)=C(N)Oc3cc(N)ccc32)cc1 (stereo not drawn)	RanGTP-Impb inh 77 (no result: EBV gp42 block, Runt-SMMHC FRET, Runt-CBFb FRET)
Cc1ccc2c(c1)nnn2C1CCN(CC(=O)Nc2ccccc2N2CCOCC2)CC1	Runt-CBFb FRET 84

Screening data from PubChem.
